{"data": "Results pooled from the literature", "EGFR L858R/T790M": "Epidermal growth factor receptor (EGFR, Homo sapiens, UniProt P00533, L858R/T790M)", "EGFR L861Q": "Epidermal growth factor receptor (EGFR, Homo sapiens, UniProt P00533, L861Q)", "EGFR del746-750": "Epidermal growth factor receptor (EGFR, Homo sapiens, UniProt P00533, del746-750)", "EGFR G719C": "Epidermal growth factor receptor (EGFR, Homo sapiens, UniProt P00533, G719C)", "EGFR G719S": "Epidermal growth factor receptor (EGFR, Homo sapiens, UniProt P00533, G719S)", "EGFR T790M": "Epidermal growth factor receptor (EGFR, Homo sapiens, UniProt P00533, T790M)", "note": "Protocols differ between the studies behind these lines."}
{"Compound": "O=C(NCC1CCOCC1)c1n[nH]cc1NC(=O)c1c(F)cccc1F", "target": "EGFR L858R/T790M", "observed": "binding", "technique": "competition with immobilised ligand", "tested at": "1 µM", "remaining binding": "97%"}
{"Compound": "CC(=O)N1CCC(c2ccc(C(=O)NC(=N)N)cc2C(F)(F)F)CC1", "target": "EGFR L861Q", "observed": "cell-free assay", "technique": "competition with immobilised ligand", "tested at": "1 µM", "remaining binding": "91%"}
{"Compound": "O=C(Nc1c[nH]nc1C(=O)NC1CCNCC1)c1cc(F)cc(F)c1", "target": "EGFR L858R/T790M", "observed": "binding", "technique": "competition with immobilised ligand", "tested at": "1 µM", "remaining binding": "100%"}
{"Compound": "C[C@H]1CCN(c2nccc(-c3cnn4ncccc34)n2)C1", "target": "EGFR L858R/T790M", "observed": "binding", "tested at": "1 µM", "remaining binding": "80%"}
{"Compound": "O=C(N[C@H]1CCCCC/C=C\\C2C[C@@]2(C(=O)O)NC(=O)[C@@H]2C[C@@H](Oc3ccncc3)CN2C1=O)OC1CCCC1 (stereo partly drawn)", "target": "EGFR del746-750", "observed": "cell-free assay", "technique": "competition with immobilised ligand", "tested at": "1 µM", "remaining binding": "78%"}
{"Compound": "F[C@@H]1CCN(c2nccc(-c3cnn4ncccc34)n2)C1", "target": "EGFR del746-750", "observed": "binding", "tested at": "1 µM", "remaining binding": "66%"}
{"Compound": "COc1cnc(Nc2cccc(S(N)(=O)=O)c2)nc1N1CCN(c2ccccc2)CC1", "target": "EGFR G719C", "observed": "binding", "technique": "competition with immobilised ligand", "tested at": "1 µM", "remaining binding": "100%"}
{"Compound": "CCC(=O)N[C@@H]1CC[C@H](C(=O)N(C)c2ccc(-c3nc4ccccc4o3)cc2)C1", "target": "EGFR G719S", "observed": "cell-free assay", "technique": "competition with immobilised ligand", "tested at": "1 µM", "remaining binding": "96%"}
{"Compound": "c1cnn2ncc(-c3ccnc(N4CCC45COC5)n3)c2c1", "target": "EGFR G719S", "observed": "binding", "tested at": "1 µM", "remaining binding": "100%"}
{"Compound": "c1ccc(N2CCN(Cc3nc4ccccc4[nH]3)CC2)nc1", "target": "Epidermal growth factor receptor (EGFR, Homo sapiens, UniProt P00533, A750P/del747-749)", "observed": "cell-free assay", "technique": "competition with immobilised ligand", "tested at": "1 µM", "remaining binding": "100%"}
{"Compound": "CC1CCCN1c1nccc(-c2cnn3ncccc23)n1 (stereo not drawn)", "target": "EGFR G719S", "observed": "binding", "tested at": "1 µM", "remaining binding": "100%"}
{"Compound": "CCS(=O)(=O)c1cc2cc(C[C@](O)(CC(C)(C)c3ccc(F)cc3C(N)=O)C(F)(F)F)[nH]c2cn1", "target": "EGFR T790M", "observed": "cell-free assay", "technique": "competition with immobilised ligand", "tested at": "1 µM", "remaining binding": "78%"}
{"Compound": "O=C(c1ccc(Nc2ncc(Cl)c(-c3ccc(Cl)s3)n2)cc1)N1CCC(N2CCCC2)CC1", "target": "EGFR G719S", "observed": "binding", "technique": "competition with immobilised ligand", "tested at": "1 µM", "remaining binding": "96%"}
{"Compound": "Nc1cnc(N2CCc3cc(S(=O)(=O)Nc4c(F)cc(Cl)cc4F)cc(N4CCCC4=O)c32)nc1", "target": "EGFR G719S", "observed": "cell-free assay", "technique": "competition with immobilised ligand", "tested at": "1 µM", "remaining binding": "75%"}
{"Compound": "Cc1cnc(Nc2ccc(C(=O)N3CCC(N4CCCC4)CC3)cc2)nc1-c1cc2ccccc2s1", "target": "EGFR del746-750", "observed": "binding", "technique": "competition with immobilised ligand", "tested at": "1 µM", "remaining binding": "100%"}
{"Compound": "CN(C)CC#Cc1ccc(OCCCc2sc(N3CCc4cccc(C(=O)Nc5nc6ccccc6s5)c4C3)nc2C(=O)O)c(F)c1", "target": "Epidermal growth factor receptor (EGFR, Homo sapiens, UniProt P00533, del747-752/P753S)", "observed": "cell-free assay", "technique": "competition with immobilised ligand", "tested at": "1 µM", "remaining binding": "100%"}
{"Compound": "CNC(=O)[C@@H]1CC[C@@H](n2c(-c3ccc4cnccc4c3)nc3ccc(C(=O)NCc4cccc(C(N)=O)c4)cc32)C1", "target": "EGFR T790M", "observed": "binding", "technique": "competition with immobilised ligand", "tested at": "1 µM", "remaining binding": "72%"}
{"Compound": "CCN1CCN(Cc2ccc(C(=O)Nc3ccc(C)c(Oc4ccc5c(c4)CC(=O)N5)c3)cc2C(F)(F)F)CC1", "target": "EGFR G719C", "observed": "binding", "technique": "competition with immobilised ligand", "tested at": "1 µM", "remaining binding": "100%"}
{"Compound": "CN(C)c1ncc(F)c(-c2cnn3ncccc23)n1", "target": "EGFR del746-750", "observed": "binding", "tested at": "1 µM", "remaining binding": "100%"}
{"Compound": "c1cncc(-c2cccc(Nc3nccc(NC4CCCCC4)n3)c2)c1", "target": "EGFR T790M", "observed": "binding", "technique": "competition with immobilised ligand", "tested at": "10 µM", "remaining binding": "33%"}
{"Compound": "O=C(NCCCN1CCOCC1)c1ccc(Nc2nccc(-c3cc4ccccc4s3)n2)cc1", "target": "EGFR L858R/T790M", "observed": "binding", "technique": "competition with immobilised ligand", "tested at": "1 µM", "remaining binding": "75%"}
{"Compound": "Cc1cnn2ncc(-c3ccnc(N(C)C)n3)c2c1", "target": "EGFR L861Q", "observed": "binding", "tested at": "1 µM", "remaining binding": "70%"}
{"Compound": "O=C(NCCCN1CCOCC1)c1ccc(Nc2ncc(Cl)c(-c3ccc(Cl)s3)n2)cc1", "target": "Epidermal growth factor receptor (EGFR, Homo sapiens, UniProt P00533, L858R)", "observed": "binding", "technique": "competition with immobilised ligand", "tested at": "1 µM", "remaining binding": "82%"}
{"Compound": "CN(c1nccc(-c2cnn3ncccc23)n1)C1CC1", "target": "EGFR del746-750", "observed": "binding", "tested at": "1 µM", "remaining binding": "100%"}
